ChEMBL document CHEMBL1125614, “Synthesis of 2-exo- and 2-endo-mecamylamine analogues. Structure-activity relationships for nicotinic antagonism in the central nervous system” (J Med Chem, 1991)

Assays:
[1] = Partition coefficient (logP); format: physicochemical; conditions: octanol/water
Summary of the method: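 Octanol-water partition coefficient, calculated (not measured) from structure by the Rekker fragment procedure.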

Mus musculus [2] = assay: In vivo nicotinic antagonism relative to (+/-)-exo-mecamylamine measured in mice; format: functional
Summary of the method: (§1)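 Mice; antagonist or saline sc 10 min before saline or nicotine ditartrate at its ED84 dose. Spontaneous activity counted in photocell cages, % depression vs saline. Tail-flick latency to heat measured 5 min after nicotine, 10-s cutoff, as % MPE. % antagonism per assay; AD50 with 95% confidence limits by Litchfield-Wilcoxon. Potency ratio = compound AD50 / racemic mecamylamine AD50; relative potency averages both assays.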

Mus musculus [3] = assay: In vivo nicotinic antagonism relative to (+/-)-exo-mecamylamine measured in mice; stimulant; format: functional, organism-based; summary of the method: as §1

Row | SMILES | logP ([1]; read-out: logP) | Relative potency (Mus musculus [2]) | logP [1] | Relative potency (Mus musculus [3])
1 | CNC1CC2CCC1C2 (racemic) | 1.97 | >40 | – | –
2 | CN[C@@H]1C2(C)CCC(C2)C1(C)C (single isomer, unassigned; (-)) | 3.53 | 1.7 | – | –
3 | CNC1(C)C2CCC(C2)C1(C)C (racemic) [MECAMYLAMINE] | – | 1 | 3.53 | –
4 | CNC1C2CCC(C2)C1(C)C (racemic) | 3.01 | 1.2 | – | –
5 | CN[C@H]1C2(C)CCC(C2)C1(C)C (single isomer, unassigned; (-)) | 3.53 | 6.2 | – | –
6 | CNC1CC2CCC1(C)C2(C)C (racemic) | 3.53 | 8.6 | – | –
7 | CN[C@H]1C2(C)CCC(C2)C1(C)C (single isomer, unassigned; (+)) | – | 1.9 | – | –
8 | CNC1(C)C2CCC(C2)C1(C)C (single isomer, unassigned; (-)) [MECAMYLAMINE] | – | 1.4 | – | –
9 | CCNC1C2CCC(C2)C1c1ccccc1 (racemic) [FENCAMFAMIN] | 4.15 | – | – | Stimulant
10 | CNC1C2CCC(C2)C1C (racemic) | 2.49 | 18.1 | – | –
11 | CN(C)C1CC2CCC1(C)C2(C)C (racemic) | 3.96 | 10.5 | – | –
12 | CN[C@@H]1C2(C)CCC(C2)C1(C)C (single isomer, unassigned; (+)) | – | 1.2 | – | –
13 | CNC1(C)C2CCC(C2)C1(C)C (single isomer, unassigned; (+)) [MECAMYLAMINE] | – | 3 | – | –
14 | CN(C)C1(C)C2CCC(C2)C1(C)C (racemic) [DIMECAMINE] | 3.96 | 1.5 | – | –
